Experiments:
Heart [1] = test: Biodistribution in heart of Sprague-Dawley rat at 17 MBq, iv after 5 mins by dissection method; type: ADME, organism-based; details: in vivo
Procedure, shortened: (§1)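 The [18F]ligand was given to rats as a saline solution (average 17 MBq, about 0.11 nmol) via the tail vein. Three rats per time point were killed by cervical dislocation at 5, 15 and 30 min. Dissected tissues were gamma-counted with decay correction, and results are expressed as % injected dose per gram of wet tissue.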

Lung [2] = test: Biodistribution in lung of Sprague-Dawley rat at 17 MBq, iv after 5 mins by dissection method; type: ADME, organism-based; details: in vivo
Procedure, shortened: (§2)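 [¹⁸F]7a in saline (average 17 MBq/200 µL, 0.11 nmol) was given by tail vein. Rats were killed by cervical dislocation at 5, 15 or 30 min, with three rats per time point. Tissue radioactivity was measured by gamma counting, decay-corrected and expressed as %ID per gram of wet tissue.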

Spleen [3] = test: Biodistribution in spleen of Sprague-Dawley rat at 17 MBq, iv after 5 mins by dissection method; type: ADME, organism-based; details: in vivo; procedure, shortened: as §2
[4] = Biodistribution in small intestine of Sprague-Dawley rat at 17 MBq, iv after 5 mins by dissection method; type: ADME, organism-based; details: in vivo; procedure, shortened: as §2
Pancreas [5] = test: Biodistribution in pancreas of Sprague-Dawley rat at 17 MBq, iv after 5 mins by dissection method; type: ADME, organism-based; details: in vivo; procedure, shortened: as §2
[6] = Biodistribution in whole brain of Sprague-Dawley rat at 17 MBq, iv after 5 mins by dissection method; type: ADME, organism-based; details: in vivo; procedure, shortened: as §2
Cerebellum [7] = test: Biodistribution in cerebellum of Sprague-Dawley rat at 17 MBq, iv after 5 mins by dissection method; type: ADME, organism-based; details: in vivo; procedure, shortened: as §1
Thalamus [8] = test: Biodistribution in thalamus of Sprague-Dawley rat at 17 MBq, iv after 5 mins by dissection method; type: ADME, organism-based; details: in vivo; procedure, shortened: as §2
[9] = Biodistribution in olfactory bulb of Sprague-Dawley rat at 17 MBq, iv after 5 mins by dissection method; type: ADME, organism-based; details: in vivo; procedure, shortened: as §2
Cerebral cortex [10] = test: Biodistribution in cerebral cortex of Sprague-Dawley rat at 17 MBq, iv after 5 mins by dissection method; type: ADME, organism-based; details: in vivo; procedure, shortened: as §1
Blood [11] = test: Biodistribution in blood of Sprague-Dawley rat at 17 MBq, iv after 15 mins by dissection method; type: ADME, organism-based; details: in vivo, 0.25 h; procedure, shortened: as §1
Lung [12] = test: Biodistribution in lung of Sprague-Dawley rat at 17 MBq, iv after 15 mins by dissection method; type: ADME, organism-based; details: in vivo, 0.25 h; procedure, shortened: as §2
[13] = Biodistribution in small intestine of Sprague-Dawley rat at 17 MBq, iv after 15 mins by dissection method; type: ADME, organism-based; details: in vivo, 0.25 h; procedure, shortened: as §2
Pancreas [14] = test: Biodistribution in pancreas of Sprague-Dawley rat at 17 MBq, iv after 15 mins by dissection method; type: ADME, organism-based; details: in vivo, 0.25 h; procedure, shortened: as §2
Muscle tissue = test: Biodistribution in muscle of Sprague-Dawley rat at 17 MBq, iv after 15 mins by dissection method; type: ADME, organism-based; details: in vivo, 0.25 h; procedure, shortened: as §2
[15] = Biodistribution in whole brain of Sprague-Dawley rat at 17 MBq, iv after 15 mins by dissection method; type: ADME, organism-based; details: in vivo, 0.25 h; procedure, shortened: as §2
Hippocampus = test: Biodistribution in hippocampus of Sprague-Dawley rat at 17 MBq, iv after 15 mins by dissection method; type: ADME, organism-based; details: in vivo, 0.25 h; procedure, shortened: as §1
Thalamus [16] = test: Biodistribution in thalamus of Sprague-Dawley rat at 17 MBq, iv after 15 mins by dissection method; type: ADME, organism-based; details: in vivo, 0.25 h; procedure, shortened: as §2
Striatum [17] = test: Biodistribution in striatum of Sprague-Dawley rat at 17 MBq, iv after 15 mins by dissection method; type: ADME, organism-based; details: in vivo, 0.25 h; procedure, shortened: as §2
[18] = Biodistribution in pons-medulla of Sprague-Dawley rat at 17 MBq, iv after 15 mins by dissection method; type: ADME, organism-based; details: in vivo, 0.25 h; procedure, shortened: as §2
Blood [19] = test: Biodistribution in blood of Sprague-Dawley rat at 17 MBq, iv after 30 mins by dissection method; type: ADME, organism-based; details: in vivo, 0.5 h; procedure, shortened: as §1
Heart [20] = test: Biodistribution in heart of Sprague-Dawley rat at 17 MBq, iv after 30 mins by dissection method; type: ADME, organism-based; details: in vivo, 0.5 h; procedure, shortened: as §1
Liver = test: Biodistribution in liver of Sprague-Dawley rat at 17 MBq, iv after 30 mins by dissection method; type: ADME, organism-based; details: in vivo, 0.5 h; procedure, shortened: as §2
Spleen [21] = test: Biodistribution in spleen of Sprague-Dawley rat at 17 MBq, iv after 30 mins by dissection method; type: ADME, organism-based; details: in vivo, 0.5 h; procedure, shortened: as §2
Pancreas [22] = test: Biodistribution in pancreas of Sprague-Dawley rat at 17 MBq, iv after 30 mins by dissection method; type: ADME, organism-based; details: in vivo, 0.5 h; procedure, shortened: as §2
[23] = Biodistribution in whole brain of Sprague-Dawley rat at 17 MBq, iv after 30 mins by dissection method; type: ADME, organism-based; details: in vivo, 0.5 h; procedure, shortened: as §2
Cerebellum [24] = test: Biodistribution in cerebellum of Sprague-Dawley rat at 17 MBq, iv after 30 mins by dissection method; type: ADME, organism-based; details: in vivo, 0.5 h; procedure, shortened: as §1
Thalamus [25] = test: Biodistribution in thalamus of Sprague-Dawley rat at 17 MBq, iv after 30 mins by dissection method; type: ADME, organism-based; details: in vivo, 0.5 h; procedure, shortened: as §2
Striatum [26] = test: Biodistribution in striatum of Sprague-Dawley rat at 17 MBq, iv after 30 mins by dissection method; type: ADME, organism-based; details: in vivo, 0.5 h; procedure, shortened: as §2
Cerebral cortex [27] = test: Biodistribution in cerebral cortex of Sprague-Dawley rat at 17 MBq, iv after 30 mins by dissection method; type: ADME, organism-based; details: in vivo, 0.5 h; procedure, shortened: as §1
[28] = Biodistribution in pons-medulla of Sprague-Dawley rat at 17 MBq, iv after 30 mins by dissection method; type: ADME, organism-based; details: in vivo, 0.5 h; procedure, shortened: as §2
[29] = Fraction unbound in Sprague-Dawley rat plasma after 15 mins by ultra-filtration method; type: ADME; details: 0.25 h
Procedure, shortened: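 Plasma protein binding was measured by ultrafiltration. Blood was spun at 3900 rpm for 5 min at 4 °C to obtain plasma. 40 µL of plasma was centrifuged in a filter unit at 2000 rpm for 15 min at 25 °C, and a saline control was run the same way. Free fraction was taken as ultrafiltrate/plasma radioactivity, corrected for a stick factor.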

[30] = Octanol-sodium phosphate buffer partition coefficient, log D of the compound at pH 7.4; type: physicochemical
Procedure, shortened: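 [¹⁸F]7a (radiochemical purity 100%, about 150,000 cpm) was mixed with n-octanol (3.0 g) and 0.1 M sodium phosphate buffer pH 7.40 (3.0 g). The mix was vortexed for 3 min at room temperature, then centrifuged at 3500 rpm for 5 min. Assays were run in triplicate.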

[31] = Ratio of drug uptake in Sprague-Dawley rat striatum to medulla at 17 MBq, iv after 10 to 15 mins by small-animal PET; details: in vivo
[32] = Ratio of drug uptake in Sprague-Dawley rat cerebellum to medulla at 17 MBq, iv after 10 to 15 mins by small-animal PET; details: in vivo
[33] = Ratio of drug uptake in Sprague-Dawley rat cerebral cortex to medulla at 17 MBq, iv after 10 to 15 mins by small-animal PET; details: in vivo
[34] = Metabolic stability in plasma of ddy mouse assessed as reduction of parent compound level at 3.7 MBq, iv after 5 mins by HPLC analysis; parameters: scale not given: the % may be the effect or the level left
[35] = test system: Cerebellum (Mus musculus); test: Metabolic stability in cerebellum of mouse assessed as reduction of parent compound level at 3.7 MBq, iv after 15 mins by HPLC analysis; parameters: scale not given: the % may be the effect or the level left; details: in vivo, 0.25 h
[36] = test system: Cerebellum (Mus musculus); test: Metabolic stability in cerebellum of mouse assessed as reduction of parent compound level at 3.7 MBq, iv after 30 mins by HPLC analysis; parameters: scale not given: the % may be the effect or the level left; details: in vivo, 0.5 h

Drug uptake (Heart [1]): 0.47 % ID/g
Drug uptake (Lung [2]): 0.5 % ID/g
Drug uptake (Spleen [3]): 0.43 % ID/g
Drug uptake [4]: 3.06 % ID/g
Drug uptake (Pancreas [5]): 0.75 % ID/g
Drug uptake [6]: 0.52 % ID/g
Drug uptake (Cerebellum [7]): 1.21 % ID/g
Drug uptake (Thalamus [8]): 0.73 % ID/g
Drug uptake [9]: 0.52 % ID/g
Drug uptake (Cerebral cortex [10]): 0.44 % ID/g
Drug uptake (Blood [11]): 0.26 % ID/g
Drug uptake (Lung [12]): 0.31 % ID/g
Drug uptake [13]: 4.64 % ID/g
Drug uptake (Pancreas [14]): 0.34 % ID/g
Drug uptake (Muscle tissue): 0.14 % ID/g
Drug uptake [15]: 0.23 % ID/g
Drug uptake (Hippocampus): 0.22 % ID/g
Drug uptake (Thalamus [16]): 0.29 % ID/g
Drug uptake (Striatum [17]): 0.23 % ID/g
Drug uptake [18]: 0.21 % ID/g
Drug uptake (Blood [19]): 0.15 % ID/g
Drug uptake (Heart [20]): 0.16 % ID/g
Drug uptake (Liver): 1.93 % ID/g
Drug uptake (Spleen [21]): 0.16 % ID/g
Drug uptake (Pancreas [22]): 0.21 % ID/g
Drug uptake [23]: 0.11 % ID/g
Drug uptake (Cerebellum [24]): 0.2 % ID/g
Drug uptake (Thalamus [25]): 0.1 % ID/g
Drug uptake (Striatum [26]): 0.11 % ID/g
Drug uptake (Cerebral cortex [27]): 0.09 % ID/g
Drug uptake [28]: 0.13 % ID/g
Activity [29]: 8.5%
logD [30]: 2.53
Ratio [31]: 1.55
Ratio [32]: 3.73
Ratio [33]: 1.31
Stability [34]: 57%
Stability [35]: 91%
Stability [36]: 67%
Compound: Cc1c(-c2ccc3ncccc3c2)nnn1-c1cccnc1[18F]

Reference: ChEMBL document CHEMBL1641444, “Synthesis and evaluation of 6-[1-(2-[(18)F]fluoro-3-pyridyl)-5-methyl-1H-1,2,3-triazol-4-yl]quinoline for positron emission tomography imaging of the metabotropic glutamate receptor type 1 in brain” (Bioorg Med Chem, 2011)
